Target: Human integrin αvβ3 receptor (Homo sapiens, UniProt P05106+P06756)
Assay type: binding
Settings: for IC50: SD; for increase of IC50 compared to the free ligand 1: αvβ3, biotinylated vitronectin binding, from Table 1
Summary of the method: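 Immobilized integrin αvβ3 incubated with test compound at graded concentrations (10−12 to 10−5) together with biotinylated vitronectin (1 μg mL−1); bound vitronectin measured. IC50 taken from the inhibition of vitronectin binding, reported as arithmetic mean ± SD of triplicate determinations.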

Chain of Human integrin αvβ3 receptor (P06756 31-992 limits assumed): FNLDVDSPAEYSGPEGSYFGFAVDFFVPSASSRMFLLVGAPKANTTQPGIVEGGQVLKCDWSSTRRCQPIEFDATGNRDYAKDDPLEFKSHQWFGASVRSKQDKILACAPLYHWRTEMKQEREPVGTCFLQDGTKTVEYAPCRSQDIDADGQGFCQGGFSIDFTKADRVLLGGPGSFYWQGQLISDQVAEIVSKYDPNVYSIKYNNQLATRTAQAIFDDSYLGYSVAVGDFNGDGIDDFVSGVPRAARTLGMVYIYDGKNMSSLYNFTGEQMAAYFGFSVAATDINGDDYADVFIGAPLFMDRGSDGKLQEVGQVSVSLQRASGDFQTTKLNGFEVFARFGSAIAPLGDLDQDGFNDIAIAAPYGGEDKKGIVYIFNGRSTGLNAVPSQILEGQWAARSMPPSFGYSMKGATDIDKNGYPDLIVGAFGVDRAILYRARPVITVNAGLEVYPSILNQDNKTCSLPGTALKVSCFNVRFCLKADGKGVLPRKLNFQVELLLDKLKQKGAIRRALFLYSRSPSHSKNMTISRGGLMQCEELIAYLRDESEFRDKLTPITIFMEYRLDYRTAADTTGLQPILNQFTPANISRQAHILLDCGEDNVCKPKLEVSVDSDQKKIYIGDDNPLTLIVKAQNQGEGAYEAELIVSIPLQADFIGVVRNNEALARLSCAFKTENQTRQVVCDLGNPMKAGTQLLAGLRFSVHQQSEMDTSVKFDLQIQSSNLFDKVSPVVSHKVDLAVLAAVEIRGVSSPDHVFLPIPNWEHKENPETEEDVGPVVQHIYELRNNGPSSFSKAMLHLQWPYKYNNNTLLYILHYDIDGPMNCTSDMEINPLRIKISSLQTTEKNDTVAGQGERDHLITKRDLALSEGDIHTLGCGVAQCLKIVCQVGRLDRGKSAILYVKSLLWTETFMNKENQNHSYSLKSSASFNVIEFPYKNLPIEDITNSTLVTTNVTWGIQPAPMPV
Chain of Human integrin αvβ3 receptor (P05106 27-718 limits assumed): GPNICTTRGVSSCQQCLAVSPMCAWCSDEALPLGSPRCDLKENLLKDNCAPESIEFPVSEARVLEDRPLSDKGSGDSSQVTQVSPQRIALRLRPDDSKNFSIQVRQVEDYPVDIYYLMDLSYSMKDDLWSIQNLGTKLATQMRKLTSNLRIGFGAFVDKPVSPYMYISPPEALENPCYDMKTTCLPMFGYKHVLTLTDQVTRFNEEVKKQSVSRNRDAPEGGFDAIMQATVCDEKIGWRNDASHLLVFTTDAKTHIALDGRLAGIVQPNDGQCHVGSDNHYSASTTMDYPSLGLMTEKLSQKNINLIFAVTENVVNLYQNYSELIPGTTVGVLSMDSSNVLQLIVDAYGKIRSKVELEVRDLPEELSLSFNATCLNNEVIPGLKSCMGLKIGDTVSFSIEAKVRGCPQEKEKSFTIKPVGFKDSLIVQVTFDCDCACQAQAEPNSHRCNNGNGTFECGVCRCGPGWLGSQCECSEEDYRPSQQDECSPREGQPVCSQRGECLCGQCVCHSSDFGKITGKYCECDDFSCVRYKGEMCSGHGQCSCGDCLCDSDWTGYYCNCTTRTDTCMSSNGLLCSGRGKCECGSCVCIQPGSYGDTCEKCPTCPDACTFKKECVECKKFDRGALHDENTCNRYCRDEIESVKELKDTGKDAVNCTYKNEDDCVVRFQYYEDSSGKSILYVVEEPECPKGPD

Compound	IC50	increase of IC50 compared to the free ligand 1
CC(=O)O[C@H]1C(=O)[C@@]2(C)[C@H]([C@H](OC(=O)c3ccccc3)[C@]3(O)C[C@H](OC(=O)[C@H](OC(=O)N(C)CCN(C)C(=O)OCc4ccc(NC(=O)[C@H](C)NC(=O)[C@@H](NC(=O)CCc5cn(CCOCCOCCOCCOCC(=O)NCc6ccc(CN7C(=O)[C@H]8CC(=O)N[C@@H](CCCNC(=N)N)C(=O)NCC(=O)N[C@@H](CC(=O)O)C(=O)NC[C@H]7C(=O)N8)cc6)nn5)C(C)C)cc4)[C@@H](NC(=O)c4ccccc4)c4ccccc4)C(C)=C1C3(C)C)[C@]1(OC(C)=O)CO[C@@H]1C[C@@H]2O [compound 5, cyclo[DKP‐RGD]‐Val‐Ala‐PTX (aliphatic scaffold)]	14.8 ± 3.9 nM	3 fold
CC(=O)O[C@H]1C(=O)[C@@]2(C)[C@H]([C@H](OC(=O)c3ccccc3)[C@]3(O)C[C@H](OC(=O)[C@H](OC(=O)N(C)CCN(C)C(=O)OCc4ccc(NC(=O)[C@H](C)NC(=O)[C@@H](NC(=O)c5ccc(OCc6cn(CCOCCOCCOCCOCC(=O)NCc7ccc(CN8C(=O)[C@H]9CC(=O)N[C@@H](CCCNC(=N)N)C(=O)NCC(=O)N[C@@H](CC(=O)O)C(=O)NC[C@H]8C(=O)N9)cc7)nn6)cc5)C(C)C)cc4)[C@@H](NC(=O)c4ccccc4)c4ccccc4)C(C)=C1C3(C)C)[C@]1(OC(C)=O)CO[C@@H]1C[C@@H]2O [compound 6, cyclo[DKP‐RGD]‐Val‐Ala‐PTX (aromatic scaffold)]	27.3 ± 9.8 nM	6 fold
CC(=O)O[C@H]1C(=O)[C@@]2(C)[C@H]([C@H](OC(=O)c3ccccc3)[C@]3(O)C[C@H](OC(=O)[C@H](OC(=O)N(C)CCN(C)C(=O)OCc4ccc(NC(=O)[C@H](C)NC(=O)[C@@H](NC(=O)Cc5cc(OCc6cn(CCOCCOCCOCCOCC(=O)NCc7ccc(CN8C(=O)[C@H]9CC(=O)N[C@@H](CCCNC(=N)N)C(=O)NCC(=O)N[C@@H](CC(=O)O)C(=O)NC[C@H]8C(=O)N9)cc7)nn6)cc(OCc6cn(CCOCCOCCOCCOCC(=O)NCc7ccc(CN8C(=O)[C@H]9CC(=O)N[C@@H](CCCNC(=N)N)C(=O)NCC(=O)N[C@@H](CC(=O)O)C(=O)NC[C@H]8C(=O)N9)cc7)nn6)c5)C(C)C)cc4)[C@@H](NC(=O)c4ccccc4)c4ccccc4)C(C)=C1C3(C)C)[C@]1(OC(C)=O)CO[C@@H]1C[C@@H]2O [compound 7, (cyclo[DKP‐RGD])2‐Val‐Ala‐PTX]	4 ± 0.1 nM	
CC(=O)O[C@H]1C(=O)[C@@]2(C)[C@H]([C@H](OC(=O)c3ccccc3)[C@]3(O)C[C@H](OC(=O)[C@H](OC(=O)N(C)CCN(C)C(=O)OCc4ccc(NC(=O)[C@H](C)NC(=O)[C@@H](NC(=O)Cc5cc(OCCNC(=O)Cc6cc(OCc7cn(CCOCCOCCOCCOCC(=O)NCc8ccc(CN9C(=O)[C@H]%10CC(=O)N[C@@H](CCCNC(=N)N)C(=O)NCC(=O)N[C@@H](CC(=O)O)C(=O)NC[C@H]9C(=O)N%10)cc8)nn7)cc(OCc7cn(CCOCCOCCOCCOCC(=O)NCc8ccc(CN9C(=O)[C@H]%10CC(=O)N[C@@H](CCCNC(=N)N)C(=O)NCC(=O)N[C@@H](CC(=O)O)C(=O)NC[C@H]9C(=O)N%10)cc8)nn7)c6)cc(OCCNC(=O)c6ccc(OCc7cn(CCOCCOCCOCCOCC(=O)NCc8ccc(CN9C(=O)[C@H]%10CC(=O)N[C@@H](CCCNC(=N)N)C(=O)NCC(=O)N[C@@H](CC(=O)O)C(=O)NC[C@H]9C(=O)N%10)cc8)nn7)cc6)c5)C(C)C)cc4)[C@@H](NC(=O)c4ccccc4)c4ccccc4)C(C)=C1C3(C)C)[C@]1(OC(C)=O)CO[C@@H]1C[C@@H]2O [compound 8, (cyclo[DKP‐RGD])3‐Val‐Ala‐PTX]	1.2 ± 0.5 nM	
CC(=O)O[C@H]1C(=O)[C@@]2(C)[C@H]([C@H](OC(=O)c3ccccc3)[C@]3(O)C[C@H](OC(=O)[C@H](OC(=O)N(C)CCN(C)C(=O)OCc4ccc(NC(=O)[C@H](C)NC(=O)[C@@H](NC(=O)Cc5cc(OCCNC(=O)Cc6cc(OCc7cn(CCOCCOCCOCCOCC(=O)NCc8ccc(CN9C(=O)[C@H]%10CC(=O)N[C@@H](CCCNC(=N)N)C(=O)NCC(=O)N[C@@H](CC(=O)O)C(=O)NC[C@H]9C(=O)N%10)cc8)nn7)cc(OCc7cn(CCOCCOCCOCCOCC(=O)NCc8ccc(CN9C(=O)[C@H]%10CC(=O)N[C@@H](CCCNC(=N)N)C(=O)NCC(=O)N[C@@H](CC(=O)O)C(=O)NC[C@H]9C(=O)N%10)cc8)nn7)c6)cc(OCCNC(=O)Cc6cc(OCc7cn(CCOCCOCCOCCOCC(=O)NCc8ccc(CN9C(=O)[C@H]%10CC(=O)N[C@@H](CCCNC(=N)N)C(=O)NCC(=O)N[C@@H](CC(=O)O)C(=O)NC[C@H]9C(=O)N%10)cc8)nn7)cc(OCc7cn(CCOCCOCCOCCOCC(=O)NCc8ccc(CN9C(=O)[C@H]%10CC(=O)N[C@@H](CCCNC(=N)N)C(=O)NCC(=O)N[C@@H](CC(=O)O)C(=O)NC[C@H]9C(=O)N%10)cc8)nn7)c6)c5)C(C)C)cc4)[C@@H](NC(=O)c4ccccc4)c4ccccc4)C(C)=C1C3(C)C)[C@]1(OC(C)=O)CO[C@@H]1C[C@@H]2O [compound 9, (cyclo[DKP‐RGD])4‐Val‐Ala‐PTX]	1.3 ± 0.3 nM	

— PMC5656903 (Chemistry (Weinheim an Der Bergstrasse, Germany), 2017)
